Measurements as given in ChEMBL document CHEMBL4265871, “Novel alkylated azoles as potent antifungals” (Eur J Med Chem, 2017).
Values after ≈ are worked out from the molar mass of the structure shown. Active and inactive are the calls of the source. The rule behind the calls is not given here.

Key:
Candida albicans [1] = experiment: Antifungal activity against Candida albicans ATCC 64124 incubated for 48 hrs by modified CLSI M27-A3 protocol based method; assay type: functional; conditions: ATCC 64124, 48 h
Aspergillus terreus = experiment: Antifungal activity against Aspergillus terreus ATCC MYA-3633 incubated for 48 hrs by CLSI M38-A2 protocol based method; assay type: functional; conditions: ATCC MYA-3633, 48 h; for MIC: read-out: MIC100
Aspergillus nidulans = experiment: Antifungal activity against Aspergillus nidulans ATCC 38163 incubated for 48 hrs by CLSI M38-A2 protocol based method; assay type: functional; conditions: ATCC 38163, 48 h; for MIC: read-out: MIC100
Candida albicans [2] = experiment: Antifungal activity against ITC and FLC-resistant Candida albicans ATCC MYA-1003 incubated for 48 hrs by modified CLSI M27-A3 protocol based method; assay type: functional; conditions: ATCC MYA-1003, 48 h
In short: (§1)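 Because these Candida strains show trailing growth, MIC-2 was read, meaning 50% growth inhibition. Caspofungin and voriconazole were tested here; other controls came from earlier work.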

Candida parapsilosis = experiment: Antifungal activity against Candida parapsilosis ATCC 22019 incubated for 48 hrs by modified CLSI M27-A3 protocol based method; assay type: functional; conditions: Lodderomyces parapsilosis, ATCC 22019, 48 h; for MIC: read-out: MIC100
In short: (§2)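 For C. albicans ATCC 10231, C. krusei ATCC 6258 and C. parapsilosis ATCC 22019, MIC-0 was read, meaning complete growth inhibition. For azole controls, MIC-2 (50% growth inhibition) was reported instead. Caspofungin and voriconazole were tested here; other controls came from earlier work.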

Candida albicans [3] = experiment: Antifungal activity against Candida albicans ATCC 10231 at 0.5 to 4 times MIC incubated for 3 to 24 hrs by time kill assay
Candida albicans [4] = experiment: Antifungal activity against ITC and FLC-susceptible Candida albicans ATCC MYA-2876 incubated for 48 hrs by modified CLSI M27-A3 protocol based method; assay type: functional; conditions: ATCC MYA-2876, 48 h; in short: as §1
Candida albicans [5] = experiment: Antifungal activity against ITC and FLC-susceptible Candida albicans ATCC MYA-2310 incubated for 48 hrs by modified CLSI M27-A3 protocol based method; assay type: functional; conditions: ATCC MYA-2310, 48 h
Nakaseomyces glabratus = experiment: Antifungal activity against Candida glabrata ATCC 2001 incubated for 48 hrs by modified CLSI M27-A3 protocol based method; assay type: functional; conditions: ATCC 2001, 48 h
Pichia kudriavzevii = experiment: Antifungal activity against Candida krusei ATCC 6258 incubated for 48 hrs by modified CLSI M27-A3 protocol based method; assay type: functional; conditions: ATCC 6258, 48 h; for MIC: read-out: MIC100; in short: as §2
Candida albicans [6] = experiment: Antifungal activity against ITC and FLC-resistant Candida albicans ATCC MYA-90819 incubated for 48 hrs by modified CLSI M27-A3 protocol based method; assay type: functional; conditions: ATCC MYA-90819, 48 h
Candida albicans [7] = experiment: Antifungal activity against ITC and FLC-resistant Candida albicans ATCC 1237 incubated for 48 hrs by modified CLSI M27-A3 protocol based method; assay type: functional; conditions: ATCC 1237, 48 h; in short: as §1
Candida albicans [8] = experiment: Antifungal activity against Candida albicans ATCC 10231 incubated for 48 hrs by modified CLSI M27-A3 protocol based method; assay type: functional; conditions: ATCC 10231, 48 h, read-out: MIC100; in short: as §2
Aspergillus flavus = experiment: Antifungal activity against Aspergillus flavus ATCC MYA-3631 incubated for 48 hrs by CLSI M38-A2 protocol based method; assay type: functional; conditions: ATCC MYA-3631, 48 h, read-out: MIC100
[9] = Hemolytic activity in mouse erythrocytes assessed as hemolysis level at 3.9 ug/ml incubated for 1 hr at 37 degC; assay type: ADME, cell-based, Erythrocyte; conditions: read-out: Activity
In short: (§3)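 Mouse erythrocytes incubated 1 h at 37 °C with test agents over 1.95 to 125 µg/mL. Percent lysis is read for each concentration.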

[10] = Hemolytic activity in mouse erythrocytes assessed as hemolysis level at 7.8 ug/ml incubated for 1 hr at 37 degC; assay type: ADME, cell-based, Erythrocyte; conditions: read-out: Activity; in short: as §3
Candida albicans [11] = experiment: Effect on sterol composition in Candida albicans ATCC 64124 assessed as eburicol level at 1.95 ug/mL incubated for 10 mins by LC-MS analysis (reference value: 6.28%)
Candida albicans [12] = experiment: Effect on sterol composition in Candida albicans ATCC 10231 assessed as ergosterol level at 0.125 ug/mL incubated for 10 mins by GC-MS analysis (reference value: 91.15%)
[13] = Toxicity in human A549 cells assessed as reduction in cell viability incubated for 24 hrs by resazurin dye based assay
In short: (§4)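 Toxicity tested in the nucleated lines A549 and BEAS-2B to give EC50 values. Selectivity index is EC50 against the mammalian line divided by the MIC against a given fungal strain.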

Candida albicans [14] = experiment: Effect on sterol composition in Candida albicans ATCC 64124 assessed as unknown sterol level at 1.95 ug/mL incubated for 10 mins by LC-MS analysis (reference value: 2.67 to 6.98%)
[15] = Hemolytic activity in mouse erythrocytes assessed as hemolysis level at 1.95 ug/ml incubated for 1 hr at 37 degC; assay type: ADME, cell-based, Erythrocyte; conditions: read-out: Activity; in short: as §3
in vitro = conditions: mouse
[16] = Hemolytic activity in mouse erythrocytes assessed as hemolysis level at 31.3 ug/ml incubated for 1 hr at 37 degC; assay type: ADME, cell-based, Erythrocyte; conditions: read-out: Activity; in short: as §3
Candida albicans [17] = experiment: Effect on sterol composition in Candida albicans ATCC 10231 assessed as lanosterol level at 0.125 ug/mL incubated for 10 mins by GC-MS analysis (reference value: 4.17%)
[18] = Toxicity in human BEAS2B cells assessed as reduction in cell viability incubated for 24 hrs by resazurin dye based assay; conditions: BEAS-2B cells; in short: as §4
Candida albicans [19] = experiment: Effect on sterol composition in Candida albicans ATCC 64124 assessed as ergosterol level at 1.95 ug/mL incubated for 10 mins by LC-MS analysis (reference value: 54.72%)
[20] = Hemolytic activity in mouse erythrocytes assessed as hemolysis level at 125 ug/ml incubated for 1 hr at 37 degC; assay type: ADME, cell-based, Erythrocyte; conditions: read-out: Activity; in short: as §3
Candida albicans [21] = experiment: Effect on sterol composition in Candida albicans ATCC 64124 assessed as lanosterol level at 1.95 ug/mL incubated for 10 mins by LC-MS analysis (reference value: 29.38%)
[22] = Hemolytic activity in mouse erythrocytes assessed as hemolysis level at 15.6 ug/ml incubated for 1 hr at 37 degC; assay type: ADME, cell-based, Erythrocyte; conditions: read-out: Activity; in short: as §3
Candida albicans [23] = experiment: Effect on sterol composition in Candida albicans ATCC 10231 assessed as unknown sterol level at 0.125 ug/mL incubated for 10 mins by GC-MS analysis (reference value: 1.88 to 2.78%)
Candida albicans [24] = experiment: Induction of membrane permeabilization in Candida albicans ATCC 10231 at 1 to 4 times MIC incubated for 1 hr by propidium iodide staining based fluorescence microscopy; assay type: functional, organism-based
In short: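 C. albicans ATCC 10231 treated at 1× and 4× MIC and stained with propidium iodide, a membrane-impermeant dye, to detect membrane damage. Untreated cells, FLC (7.8 µg/mL) and KANB (C14) (7.8 µg/mL) serve as comparators.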

BEAS-2B = experiment: Toxicity in human BEAS2B cells assessed as cell viability at 15.6 ug/ml incubated for 24 hrs by resazurin dye based assay
A549 = experiment: Toxicity in human A549 cells assessed as cell viability at 15.6 ug/ml incubated for 24 hrs by resazurin dye based assay; conditions: a549, 24 h

| SMILES | MIC50 (Candida albicans [1]) | MIC50 (Candida albicans [2]) | MIC50 (Candida parapsilosis) | MIC50 (Candida albicans [4]) | MIC50 (Candida albicans [5]) | MIC50 (Nakaseomyces glabratus) | MIC50 (Pichia kudriavzevii) | MIC50 (Candida albicans [6]) | MIC50 (Candida albicans [7]) | MIC (Candida albicans [8]) | MIC (Aspergillus terreus) | MIC (Aspergillus nidulans) | MIC (Aspergillus flavus) | MIC (Candida parapsilosis) | MIC (Pichia kudriavzevii) | hemolysis at 1 h, 3.9 ug/ml [9] | hemolysis at 1 h, 7.8 ug/ml [10] | hemolysis at 1 h, 1.95 ug/ml [15] | hemolysis at 1 h, 31.3 ug/ml [16] | hemolysis at 1 h, 125 ug/ml [20] | further results |
| --- | --- | --- | --- | --- | --- | --- | --- | --- | --- | --- | --- | --- | --- | --- | --- | --- | --- | --- | --- | --- | --- |
| C[C@@H](c1ncncc1F)[C@](O)(Cn1cncn1)c1ccc(F)cc1F [VORICONAZOLE] | 11.2 µM (≈ 3.91 µg/mL) | 5.6 µM (≈ 1.96 µg/mL) | < 0.06 µM | 5.6 µM (≈ 1.96 µg/mL) | 2.8 µM (≈ 0.978 µg/mL) | 0.17 µM (≈ 0.0594 µg/mL) | 0.34 µM (≈ 0.119 µg/mL) | 5.6 µM (≈ 1.96 µg/mL) | 22.3 µM (≈ 7.79 µg/mL) |  |  |  |  |  |  |  |  |  |  |  | MIC50 (Aspergillus terreus): 0.34 µM (≈ 0.119 µg/mL); MIC50 (Aspergillus nidulans): 0.06 µM (≈ 0.021 µg/mL); Activity (Candida albicans [3]): Dose-dependent effect |
| CCCCCC(O)(Cn1cncn1)c1cccc(F)c1 (stereo not drawn) | > 113 µM | > 113 µM |  | 14.1 µM (≈ 3.91 µg/mL) | 14.1 µM (≈ 3.91 µg/mL) | 28.1 µM (≈ 7.79 µg/mL) |  | 14.1 µM (≈ 3.91 µg/mL) | 14.1 µM (≈ 3.91 µg/mL) | > 113 µM | 14.1 µM (≈ 3.91 µg/mL) | 0.87 µM (≈ 0.241 µg/mL) | ≥ 113 µM | 14.1 µM (≈ 3.91 µg/mL) | 14.1 µM (≈ 3.91 µg/mL) |  |  |  |  |  |  |
| OC(Cn1cncn1)(Cn1cncn1)c1ccc(F)cc1F [FLUCONAZOLE] | > 408 µM |  | 6.4 µM (≈ 1.96 µg/mL) | 50.9 µM (≈ 15.6 µg/mL) | > 408 µM | > 102 µM | > 102 µM | > 408 µM |  |  |  |  |  |  |  | 0% | 0% | 0% | 7.5% | 13.4% | Activity (Candida albicans [11]): 11.61%; Activity (Candida albicans [12]): 93.79%; EC50 at 24 h [13]: > 62.5 µg/mL; Activity (Candida albicans [14]): 0.02 - 9.75%; hemolysis at 1 h, 62.5 ug/ml (in vitro; mouse erythrocytes): 2.7%; Activity (Candida albicans [17]): 3.81%; EC50 at 24 h [18]: > 62.5 µg/mL; Activity (Candida albicans [19]): 48.03%; Activity (Candida albicans [21]): 30.59%; hemolysis at 1 h, 15.6 ug/ml [22]: 0%; Activity (Candida albicans [23]): 1.12 - 1.25% |
| CCCCCCCCCCC(O)(Cn1cncn1)c1ccc(F)cc1F (stereo not drawn) | 42.7 µM (≈ 15.6 µg/mL) | > 85.6 µM |  | 21.3 µM (≈ 7.78 µg/mL) | 21.3 µM (≈ 7.78 µg/mL) | 21.3 µM (≈ 7.78 µg/mL) |  | 85.6 µM (≈ 31.3 µg/mL) | > 85.6 µM | 21.3 µM (≈ 7.78 µg/mL) | 10.7 µM (≈ 3.91 µg/mL) | 0.66 µM (≈ 0.241 µg/mL) | > 85.6 µM | 0.33 µM (≈ 0.121 µg/mL) | 0.66 µM (≈ 0.241 µg/mL) |  |  |  |  |  | Activity (Candida albicans [24]): inactive |
| C[C@@H]1[C@H](O)[C@@H](C)/C=C/C=C/C=C/C=C/C=C/C=C/C=C/[C@H](O[C@@H]2O[C@H](C)[C@@H](O)[C@H](N)[C@@H]2O)C[C@@H]2O[C@](O)(C[C@@H](O)C[C@@H](O)[C@H](O)CC[C@@H](O)C[C@@H](O)CC(=O)O[C@H]1C)C[C@H](O)[C@H]2C(=O)O [AMPHOTERICIN B] |  |  |  |  |  |  |  |  |  |  | 4.2 µM (≈ 3.88 µg/mL) | 16.9 µM (≈ 15.6 µg/mL) |  | 2.1 µM (≈ 1.94 µg/mL) |  | 3.4% | 3.7% | 1.7% | 80% | 92.6% | viability (BEAS-2B): 30%; hemolysis at 1 h (in vitro; erythrocyte): 90.3%; MIC (Candida albicans [4]; read-out: MIC100): 2.1 µM (≈ 1.94 µg/mL); MIC (Candida albicans [5]; read-out: MIC100): 2.1 µM (≈ 1.94 µg/mL); viability (A549): 30%; MIC (Nakaseomyces glabratus): 2.1 µM (≈ 1.94 µg/mL); MIC (Candida albicans [6]): 1.1 µM (≈ 1.02 µg/mL); hemolysis at 1 h, 15.6 ug/ml [22]: 32% |
